Source: the RNAGym collection of RNA variant scans (doi:10.1126/science.aae0568)
Variants at the floor of the assay were thinned out.

B1: tRNA (parent)
chain: GUUCCGUUGGCGUAAUGGUAACGCGUCUCCCUCCUAAGGAGAAGACUGCGGGUUCGAGUCCCGUACGGAACG

Variants of: B1
Test: yeast fitness relative to wild type (ratio to wild type); higher = fitter; tRNA-Arg(CCU), competitive growth, 37 C, YPD
Procedure, shortened: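 The tRNA-Arg(CCU) gene variants were made by chemical synthesis with a 3% per-site mutation rate at 69 sites and inserted at the native genomic locus of Saccharomyces cerevisiae. After pooling, the strains were competed in YPD at 37°C for 24 hours in six parallel replicates. Gene amplicons from the start population and each end population were read by 100-nucleotide paired-end sequencing, and Darwinian fitness relative to wild type was taken from genotype frequency changes. Genotypes needed ≥ 100 starting reads, and estimates < 0.5 were set to 0.5.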

Row | Variant | yeast fitness
1 | G58A C66G | 0.943
2 | C55U U59A A70U | 0.524
3 | G56A C61U C62G | ≤ 0.5
4 | C60A G63A | 0.584
5 | G56A C62U | 0.967
6 | C60G C62U | 0.743
7 | U59C G68C | 0.765
8 | C61A G68U | 0.534
9 | C61A G68C | 0.607
10 | G63A C66U | 0.826
11 | U59A A65C A70C | 0.551
12 | A57C G67A | 0.504
13 | A57C G67U | 0.516
14 | C62G G63C A65U | ≤ 0.5
15 | U59G C60A | 0.509
16 | G58C A70U | 1
17 | G58C A70C | 0.923
18 | C62G G68C | 0.592
19 | C62G G68U | 0.707
20 | C62G G68A | 0.56
21 | C61G G68U | 0.558
22 | C61G G68A | 0.677
23 | A57G C62G C66U | 0.596
24 | G56U A57G G68U | ≤ 0.5

Row | Variant | yeast fitness
25 | U59A C61U | 0.711
26 | U59A C61G | 0.62
27 | A57C G58C U59G C66U | 0.606
28 | C60A A70U | 0.68
29 | G58C C60G | 0.683
30 | C62G C66U | 0.652
31 | C61U A65U C66U | ≤ 0.5
32 | C62A C66A | 0.51
33 | A57C U64A | 0.707
34 | G56C G68C | 0.716
35 | C62A G63C | 0.661
36 | C62A G63A | 0.578
37 | U59C G67A | 0.835
38 | C60U C61U U64G | 0.677
39 | G56C A65G | 0.606
40 | U59G U64C A65U | ≤ 0.5
41 | A57G C61G C62A | 0.633
42 | A57U C61A | 0.528
43 | A57U C61G | 0.592
44 | G63C A70C | 0.744
45 | U59C A69C | 0.968
46 | C62U G68C | 0.812
47 | C61U G67C | 0.892
48 | A57C G68C | 0.729

Row | Variant | yeast fitness
49 | C61G A70C | 0.763
50 | C60U G68C | 0.752
51 | A57G G67C | 0.932
52 | A57C G58A | 0.696
53 | A57C G58C | 0.77
54 | G56A U64C | 1.01
55 | A57G U64C | 0.979
56 | A57G U64G | 0.841
57 | A57G U64A | 0.755
58 | A57G C60U | 0.838
59 | A57G C60G | 0.641
60 | A57G C60A | 0.636
61 | C60A C61G A65U | ≤ 0.5
62 | G63C C66U | 0.666
63 | G63C C66G | 0.709
64 | G56A G63C | 0.818
65 | C60G G63C | ≤ 0.5
66 | C60U G67C | 0.828
67 | C60U G67U | 0.678
68 | G56A A65U G67A | ≤ 0.5
69 | A57U C60G G68C | 0.532
70 | A57G G63A | 0.879
71 | C61A A65G | 0.595
72 | A57U A69U | 0.668

Row | Variant | yeast fitness
73 | A57U A69C | 0.69
74 | G63U C66A A69U | ≤ 0.5
75 | G58A G68U | 0.835
76 | C55U U59A | 0.891
77 | C61G G67A | 0.592
78 | C61G G67C | 0.61
79 | G56C C61A | ≤ 0.5
80 | C61A C66U | 0.691
81 | C61A C66A | 0.627
82 | C61U G63U G68A | 0.529
83 | G63A G68C | 0.883
84 | G63A G68A | 0.843
85 | A57U C60G | 0.532
86 | A57U C60A | 0.54
87 | G56C C66U | 0.699
88 | G56C C66A | 0.567
89 | G58C C62G A70U | 0.616
90 | G56C U59C | 0.607
91 | G56C U59G | 0.693
92 | A57C C62A C66A | ≤ 0.5
93 | G56C U59A A65G | 0.571
94 | C61A C66U A69C | 0.601
95 | G56A G58C U64A A69G | 0.545
96 | C61A U64C | 0.801

Row | Variant | yeast fitness
97 | U64A A65C G68A | 0.526
98 | A57G U59C A70G | 0.684
99 | U59C C61G | 0.588
100 | U59C C62U G68U | 0.609
101 | G56A A65G | 1.01
102 | G56A A65C | 1.1
103 | C60U C66G | 0.687
104 | C60U C66A | 0.619
105 | A57G C66G | 0.783
106 | A57G C66A | 0.652
107 | C62U G63A A70C | 0.583
108 | C62A G68A | 0.797
109 | C62A G68C | 0.875
110 | G56C A57C A70G | 0.594
111 | A57U A70G | 0.753
112 | A57C C62A A65C | ≤ 0.5
113 | C62U A65C | 0.914
114 | C62U A65G | 0.886
115 | C62U G67A | 0.849
116 | G56C A69U | 0.671
117 | C60G A69U A70U | 0.545
118 | G58U G63C | 0.586
119 | G63C A65C | 0.638
120 | G63C A65G | 0.594

Row | Variant | yeast fitness
121 | C60A A65U | 0.58
122 | U59A A70U | 0.91
123 | U59A A70G | 0.975
124 | C61U A69G | 0.878
125 | C60G U64C | 0.568
126 | C61A A70U | 0.673
127 | G56C A57U | 0.562
128 | A57U A69U A70C | ≤ 0.5
129 | A57G G67A A70U | ≤ 0.5
130 | A57G C61G | 0.61
131 | A57G C61U | 0.699
132 | A57U G68A | 0.658
133 | A57U G68U | 0.769
134 | G58C U59C | 0.948
135 | A57G G58A C60A C66U | 0.595
136 | C60G C66G | 0.576
137 | G58C | 0.992
138 | G58U | 1.04
139 | G58A | 0.981
140 | G58A G68U A70G | 0.601
141 | G58C A69C | 1.02
142 | C61G G67C G68A | 0.611
143 | G58C G68A A70G | ≤ 0.5
144 | C61U A65C | 0.864

Row | Variant | yeast fitness
145 | C60U G63C | 0.572
146 | U59A C62A | 0.657
147 | U59A C62G | 0.563
148 | U59A A65C | 0.892
149 | G56A G58A | 0.907
150 | G56A G58C | 0.95
151 | C60U | 0.779
152 | C60G | 0.664
153 | C60A | 0.613
154 | C60U U64A | 0.656
155 | C62A A65U C66U | ≤ 0.5
156 | G58A C61U A70G | 1.02
157 | G58A C61G A70U | 0.749
158 | A57C G63A | 0.558
159 | C61A A69C | 0.631
160 | C61A A69U | 0.816
161 | G56C A57G G68U | ≤ 0.5
162 | G58A A70C | 1.01
163 | G58A A70G | 0.949
164 | C60G C61U G63A | ≤ 0.5
165 | U59C C62A | 0.75
166 | G56A C66U | 1.1
167 | U59G A70U | 0.747
